H9c2 protect: myocardial damage modulation in H9c2 cells; AID 588492; 360,000 tested, 0.63% active; H9c2 cardiomyocytes, H2O2 injury protection, ATPLite, 2 h; protection from H2O2 cell death, % at 20 µM;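 active = compounds giving at least 50% protection of heart cells from peroxide-induced death in the single-dose screen, raw or plate-pattern-corrected value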
SENP1 FRET inh: blocks the human SENP1 SUMO protease catalytic domain; recombinant SENP1 catalytic domain, CyPet-SUMO1-YPet FRET cleavage; 360,000 tested, 0.21% active; inhibition, % at 10 µM; Q9P0U3;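 active = inhibition at least 30% at 10 µM, raw YFP signal under a set limit, fluorescence ratio 0.5 to 1.5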
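Test system: human SENP1 catalytic domain; medium: Tris pH 8 buffer plus EDTA, NaCl, BME, BSA, NP40, catalase; incubation: 50 min reaction at room temperature; technique: FRET, CFP and YFP emission; controls: no-enzyme low control and enzyme-plus-DMSO high control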
Arrestin-AP2 inh: blocks beta-arrestin peptide binding to AP2 adaptin | FITC-arrestin peptide / GST-AP2 beads, flow cytometry; AP2 beta2 appendage carries R879A mutation | inhibition, % at 10 µM | 340,000 tested, 0.31% active;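 active = inhibition above a set limit, near 3 SD of compounds lacking own fluorescence, cut at about 54% in these data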
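Test system: GST-tagged AP2 beta2-adaptin appendage (R879A) on 4 µm glutathione beads; also added: fluorescein-tagged arrestin peptide at 50 nM final; timing: 12 min plus 1 h, RT; signal: flow cytometry, FL1 (488/535 nm); read-out: percent drop in bead-associated FITC signal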
FAS-TE inh: FAS thioesterase (human) inhibition. P49327. recombinant FAS-TE, OMFH fluorogenic substrate, fluorescence endpoint. inhibition, % at 15 µM. 360,000 tested, 0.67% active. AID 602261;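 active = compounds whose normalised, plate-corrected inhibition of enzyme fluorescence in the single-dose primary screen is 50% or more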
GRIN3A LBD mod: modulates the human NR3A ligand-binding domain; NR3A LBD differential scanning fluorimetry, Tm shift; 0% = protein alone, 100% = glycine-bound protein; Tm shift relative to glycine control, % at 25 µM; 340,000 tested, 2.5% active; AID 1259313;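 active = melting temperature shift of at least 10% of the positive control shift, at one fixed dose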
hiPSC survival: enhancers of human iPSC single-cell survival | hiPSC single-cell survival, ATPlite luminescence; 100% = ROCK inhibitor wells, 0% = DMSO | survival enhancement, % at 20 µM | 360,000 tested, 0.044% active | AID 602274; in the data active = survival enhancement above about 18%;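 also: cells exposed to compounds for 16 hours before the ATP read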
Numbers stand for hits; 0 = inactive; - = no result shown. Rows were chosen to be rich in hits. Some 4% of all compounds tested hit in one or more screens of this group.

SMILES | H9c2 protect | SENP1 FRET inh | Arrestin-AP2 inh | FAS-TE inh | GRIN3A LBD mod | hiPSC survival
O=C(/C=C/c1ccc([N+](=O)[O-])cc1)NCCc1ccc(F)cc1 | 0 | 0 | 0 | 0 | 0 | 0
Cc1nn(-c2ccccc2)c(Cl)c1C(=O)NNC(=O)c1ccccc1O | 57 | 0 | 0 | 0 | 0 | 0
CCCCNC(=O)c1nc(C2CCN(S(=O)(=O)c3c(OC)cccc3OC)CC2)oc1-c1ccccc1 | - | 0 | - | - | - | -
Cc1ccc(C)c(S(=O)(=O)N2CCN(C(=O)Cn3cnc4c3c(=O)n(C)c(=O)n4C)CC2)c1 | 0 | 0 | 0 | 0 | 0 | 0
Cc1ccc(NC(=S)NC2CCSc3ccccc32)cc1C (configuration not stated) | 0 | 0 | 0 | 0 | 0 | 0
Cc1ccc2nc(-c3ccc(NC(=O)C(C)Sc4nncs4)cc3)sc2c1 (configuration not stated) | 0 | 0 | 0 | 0 | 14 | 0
N#Cc1cc(Oc2ccc3ccccc3c2)c(-n2nnc3ccccc32)cc1C#N | 0 | 0 | 0 | 0 | 12.7 | 0
Cc1ccc(S(=O)(=O)c2nc(Nc3nccs3)sc2Cl)cc1 | 0 | 0 | 0 | 0 | 12 | 0
CC1(C(=O)NCc2cccs2)Cc2c(-c3ccc(C(N)=O)cc3)ccnc2O1 (configuration not stated) | 0 | 0 | - | 0 | - | 0
O=C(N/N=C/c1ccc(O)cc1)NC12CC3CC(CC(C3)C1)C2 | 0 | 0 | 0 | 0 | 10 | 0
CCOC(=O)[C@]12CCCC=C1N(Cc1cccc3ccccc13)C(=O)[C@H](CC(=O)NCc1ccc(OC)c(OC)c1)C2 | - | 0 | - | 0 | - | 0
C[C@@H]1CN([C@H](C)CO)C(=O)c2cc(NC(=O)C3CCCCC3)ccc2O[C@@H]1CN(C)Cc1ccc(C(F)(F)F)cc1 | 0 | 0 | 0 | 0 | 0 | 0
Cc1ccc2[nH]c(C(=O)N/N=C/c3ccc([N+](=O)[O-])cc3)c(C)c2c1 | 0 | 0 | 0 | 0 | 20 | 0
COc1ccc(/C=N/NC(=O)c2ccc(OC)c(OC)c2)cc1COc1c(F)c(F)c(F)c(F)c1F | 0 | 0 | 0 | 0 | 12 | 0
Cc1[nH]c2ccccc2c1/C=N/Nc1ccc([N+](=O)[O-])cc1 | 0 | 0 | 0 | 0 | 25 | 0
COc1ccc(C)cc1Nc1nc(N)c2cc(OC)c(OC)cc2n1 | 0 | 0 | 0 | 0 | 0 | 0
CCCCCC(=O)N/N=C(\C)c1ccccn1 | 61 | 0 | 0 | 0 | 0 | 0
COc1ccccc1OCCCOc1ccc([N+](=O)[O-])cc1Cl | 0 | 0 | 0 | 0 | 0 | 0
CCCCS(=O)(=O)N1C2=NC(C(=O)OC)=C(C(=O)OC)[C@@H]3N(C)c4ccc(OC)cc4[C@]23C[C@H]1C(=O)OC | 0 | 0 | 0 | 0 | 0 | 0
CCOC(=O)C1=CCN(S(=O)(=O)c2ccc(F)cc2)C1c1ccc(Cl)c(Cl)c1 (configuration not stated) | - | 0 | - | - | - | -
C[C@H]1CN([C@@H](C)CO)C(=O)CCCn2nncc2CO[C@@H]1CN(C)Cc1ccncc1 | 0 | 0 | - | 0 | - | 0
Cc1ccc(C(=O)Nc2ccc(C(=O)N/N=C/c3ccc(C)o3)cc2)cc1 | 0 | 0 | 0 | 0 | 15 | 0
O=C(Nc1cccc(/C=C/c2ccccn2)c1)c1ccc(-n2cncn2)c([N+](=O)[O-])c1 | 0 | 0 | 0 | 0 | 0 | 0
COc1ccc([N+](=O)[O-])cc1NC(=O)c1ccc(C)o1 | 0 | 0 | 0 | 0 | 0 | 0
c1ccc(COc2cccc(-c3cc4nc(NCc5cccs5)ccn4n3)c2)cc1 | 0 | 0 | - | 0 | - | 0
SMILES | H9c2 protect | SENP1 FRET inh | Arrestin-AP2 inh | FAS-TE inh | GRIN3A LBD mod | hiPSC survival
CC(=O)Nc1ccc2c(c1)C(N1CC3CCC(CC3)C1)c1ccccc1-2 (configuration not stated) | 0 | 0 | 0 | 0 | 0 | 0
COc1ccc(N(CC(=O)Nc2ccc3c(c2)OCO3)S(=O)(=O)c2ccccc2)c(OC)c1 | 54 | 0 | 0 | 0 | 0 | 0
N#C/C(=C\c1ccc(-c2ccc(F)cc2)o1)C(=O)Nc1nc(-c2cccs2)cs1 | 0 | 0 | 0 | 0 | 19 | 0
O=C(Nc1ccc(Cl)c(Cl)c1)C1=Cc2ccccc2OC1 | 0 | 0 | 0 | 0 | 18.6 | 0
O=C(O)c1ccc(CSc2nc(-c3ccc(Cl)cc3)cc(C(F)(F)F)n2)cc1 | 0 | 0 | 0 | 0 | 38 | 0
CC(OC(=O)c1cccc(S(=O)(=O)N2CCN(C)CC2)c1)C(=O)Nc1ccc(C(N)=O)cc1 (configuration not stated) | 0 | 0 | 0 | 0 | 0 | 21
COc1cccc(Oc2cn[nH]c2-c2ccc(OCC(=O)NN)cc2O)c1 | 0 | 0 | 0 | 0 | 0 | 0
CN(C)CCNc1ncnc2c1ncn2[C@H]1CN(Cc2ccncc2)C[C@@H](CO)O1 | 0 | 0 | - | 0 | - | 0
CCCNC(=O)CN(CCc1ccccc1)S(C)(=O)=O | 0 | 0 | 0 | 0 | 13 | 0
OCc1ccccc1-c1nc(NCc2ccccc2)nc2ccsc12 | 0 | 0 | - | 0 | - | 0
O=C1NC(=O)c2cc(Br)cc3cccc1c23 | 0 | 0 | 0 | 0 | 0 | 0
COc1ccc(-c2nnc(-c3cc(OC)c(OC)c(OC)c3)o2)cc1OC | 58 | 0 | 0 | 0 | 0 | 0
Nc1ncnc2c1ncn2[C@@H]1O[C@H](CNCc2ccc(-n3cccn3)cc2)[C@@H](O)[C@H]1O | 0 | 0 | 0 | 0 | 0 | 0
C[C@@H]1CN([C@@H](C)CO)C(=O)Cc2cc(NC(=O)Nc3cccc4ccccc34)ccc2O[C@@H]1CN(C)Cc1ccc(C(F)(F)F)cc1 | 0 | 0 | 0 | 0 | 13.4 | 0
CC(C)C(=O)Nc1nc2ccc(S(C)(=O)=O)cc2s1 | 0 | 0 | 0 | 0 | 0 | 0
O=C1NC(=S)S/C1=C\c1cccc([N+](=O)[O-])c1 | 0 | 0 | 0 | 0 | 12 | 0
O=C(CCN1CCN(C(c2ccccc2)c2ccccc2)CC1)N/N=C/c1ccc(O)cc1O | 61 | 0 | 0 | 0 | 0 | 0
CCOC(=O)C1=C(COC(=O)c2cccc(Br)c2)NC(=O)NC1C (configuration not stated) | 0 | 0 | 0 | 0 | 0 | 0
Nc1c(C(=O)Nc2ccccc2)c2nc3ccccc3nc2n1CCCN1CCOCC1 | 0 | 0 | 0 | 0 | 18 | 0
NS(=O)(=O)c1ccc(N2N=C(c3ccc(Br)cc3)CC2c2ccc(F)cc2)cc1 (configuration not stated) | 0 | 0 | 0 | 0 | 39.2 | 0
CCCC1=NN2C(=N)/C(=C\c3cc(C)n(-c4cccc(C)c4)c3C)C(=O)N=C2S1 | 0 | 0 | 0 | 0 | 0 | 0
Cc1cc(NS(=O)(=O)c2ccc(NC(=O)c3ccc([N+](=O)[O-])s3)cc2)nc(C)n1 | 0 | 0 | 0 | 0 | 0 | 0
O=C(CSc1nc(-c2ccc(F)cc2)nc2ccc(F)cc12)Nc1cccc(C(=O)O)c1 | 0 | 0 | 0 | 0 | 0 | 0
O=C(Cc1ccccc1F)N1CCN(S(=O)(=O)c2ccc(Cl)cc2)CC1 | 0 | 0 | 0 | 0 | 0 | 0
Cc1ccc(N=C2NC(=O)/C(=C\c3ccco3)S2)cc1 | 0 | 0 | 0 | 0 | 0 | 0
CCOC(=O)c1ccc(-c2c(-c3cc(OC)c(OC)c(OC)c3)noc2C)cc1F | 0 | 0 | 0 | 0 | 0 | 0
